According to ChEMBL document CHEMBL1828575, “Design, synthesis and antiproliferative activities of biarylolefins based on polyhydroxylated and carbohydrate scaffolds” (Eur J Med Chem, 2011):
Active and inactive are the calls of the source. The rule behind the calls is not given here.

Assays:
[1] = test system: SK-OV-3; assay: Cytotoxicity against human SKOV3 cells at 10^-6 M after 72 hrs by MTS assay; type: functional; conditions: SK-OV-3, 72 h, read-out: GI
In short: (§1)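 Preliminary screen at 10^-5 and 10^-6 M. Cells were grown in RPMI with 10% fetal calf serum plus penicillin, streptomycin and fungizone under 5% CO₂, plated in 96-well plates, and dosed 24 h later from DMSO stocks (1% DMSO final, same in controls). After 72 h, MTS was added for 3 h at 37 °C and absorbance read at 490 nm. Inhibition was calculated as (1 − OD treated/OD control) × 100, in triplicate.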

[2] = test system: HT-29; assay: Cytotoxicity against human HT-29 cells at 10^-6 M after 72 hrs by MTS assay; type: functional; conditions: HT-29, 72 h, read-out: GI
In short: (§2)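 Cells grown in RPMI with 10% fetal calf serum, penicillin, streptomycin and fungizone under 5% CO₂. Plated in 96-well plates and dosed 24 h later with compound in DMSO (1% final DMSO; controls got DMSO alone). After 72 h, MTS was added for 3 h at 37 °C and A490 read. Inhibition = (1 − OD treated/OD control) × 100, in triplicate.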

[3] = Cytotoxicity against human HL60R cells at 10^-5 M after 72 hrs by MTS assay; type: functional, HL-60; conditions: read-out: GI; in short: as §2
[4] = test system: HCT-15; assay: Cytotoxicity against human HCT15 cells at 10^-5 M after 72 hrs by MTS assay; type: functional; conditions: HCT-15, 72 h, read-out: GI; in short: as §2
[5] = test system: MIA PaCa-2; assay: Cytotoxicity against human MIAPaCa2 cells at 10^-5 M after 72 hrs by MTS assay; type: functional; conditions: MIA PaCa-2, 72 h, read-out: GI
[6] = test system: PC-3; assay: Cytotoxicity against human PC3 cells at 10^-6 M after 72 hrs by MTS assay; type: functional; conditions: PC-3, 72 h, read-out: GI; in short: as §1
[7] = test system: HCT-15; assay: Cytotoxicity against human HCT15 cells at 10^-6 M after 72 hrs by MTS assay; type: functional; conditions: HCT-15, 72 h, read-out: GI; in short: as §2
[8] = test system: SF-268; assay: Cytotoxicity against human SF268 cells at 10^-6 M after 72 hrs by MTS assay; type: functional; conditions: SF-268, 72 h, read-out: GI; in short: as §1
[9] = test system: SK-OV-3; assay: Cytotoxicity against human SKOV3 cells at 10^-5 M after 72 hrs by MTS assay; type: functional; conditions: SK-OV-3, 72 h, read-out: GI; in short: as §1
[10] = test system: OVCAR-8; assay: Cytotoxicity against human OVCAR8 cells at 10^-6 M after 72 hrs by MTS assay; type: functional; conditions: OVCAR-8, 72 h, read-out: GI; in short: as §1
[11] = test system: OVCAR-8; assay: Cytotoxicity against human OVCAR8 cells at 10^-5 M after 72 hrs by MTS assay; type: functional; conditions: OVCAR-8, 72 h, read-out: GI; in short: as §1
[12] = test system: PC-3; assay: Cytotoxicity against human PC3 cells at 10^-5 M after 72 hrs by MTS assay; type: functional; conditions: PC-3, 72 h, read-out: GI; in short: as §1
[13] = test system: HCT-116; assay: Cytotoxicity against human HCT116 cells at 10^-5 M after 72 hrs by MTS assay; type: functional; conditions: HCT-116, 72 h, read-out: GI; in short: as §2
[14] = Cytotoxicity against human HL60R cells at 10^-6 M after 72 hrs by MTS assay; type: functional; conditions: read-out: GI; in short: as §2
[15] = organism: Ovis aries; assay: Inhibition of sheep brain tubulin polymerization at 10 uM
In short: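 Microtubule protein from sheep brain, purified by two assembly/disassembly cycles (37 °C/0 °C), in 100 mM MES pH 6.6, 1 mM EGTA, 0.5 mM MgCl₂. Compounds in DMSO were tested at a single concentration, with incubation at 37 °C for 10 min and then 0 °C for 5 min before measuring assembly rate, following a modified Guénard protocol.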

[16] = Cytotoxicity against human MDA231 cells at 10^-6 M after 72 hrs by MTS assay; type: functional; conditions: MDA-MB-231, 72 h, read-out: GI; in short: as §1
[17] = test system: HT-29; assay: Cytotoxicity against human HT-29 cells at 10^-5 M after 72 hrs by MTS assay; type: functional; conditions: HT-29, 72 h, read-out: GI; in short: as §2
[18] = Cytotoxicity against human MDA231 cells at 10^-5 M after 72 hrs by MTS assay; type: functional; conditions: MDA-MB-231, 72 h, read-out: GI; in short: as §1
[19] = test system: A549; assay: Cytotoxicity against human A549 cells at 10^-6 M after 72 hrs by MTS assay; type: functional; conditions: A549, 72 h, read-out: GI; in short: as §2
[20] = test system: SF-268; assay: Cytotoxicity against human SF268 cells at 10^-5 M after 72 hrs by MTS assay; type: functional; conditions: SF-268, 72 h, read-out: GI; in short: as §1
[21] = test system: MIA PaCa-2; assay: Cytotoxicity against human MIAPaCa2 cells at 10^-6 M after 72 hrs by MTS assay; type: functional; conditions: MIA PaCa-2, 72 h, read-out: GI
[22] = test system: A549; assay: Cytotoxicity against human A549 cells at 10^-5 M after 72 hrs by MTS assay; type: functional; conditions: A549, 72 h, read-out: GI; in short: as §2
[23] = test system: HCT-116; assay: Cytotoxicity against human HCT116 cells at 10^-6 M after 72 hrs by MTS assay; type: functional; conditions: HCT-116, 72 h, read-out: GI; in short: as §2
[24] = test system: MCF7; assay: Cytotoxicity against human MCF7 cells at 10^-6 M after 72 hrs by MTS assay; type: functional; conditions: MCF7, 72 h, read-out: GI
[25] = test system: HL-60; assay: Cytotoxicity against human HL60 cells at 10^-5 M after 72 hrs by MTS assay; type: functional; conditions: HL-60, 72 h, read-out: GI; in short: as §2
[26] = test system: K562; assay: Cytotoxicity against human K562 cells at 10^-5 M after 72 hrs by MTS assay; type: functional; conditions: K562, 72 h, read-out: GI; in short: as §2
[27] = test system: HL-60; assay: Cytotoxicity against human HL60 cells at 10^-6 M after 72 hrs by MTS assay; type: functional; conditions: HL-60, 72 h, read-out: GI; in short: as §2
[28] = test system: K562; assay: Cytotoxicity against human K562 cells at 10^-6 M after 72 hrs by MTS assay; type: functional; conditions: K562, 72 h, read-out: GI; in short: as §2
[29] = test system: MCF7; assay: Cytotoxicity against human MCF7 cells at 10^-5 M after 72 hrs by MTS assay; type: functional; conditions: MCF7, 72 h, read-out: GI
[30] = test system: HCT-15; assay: Antiproliferative activity against human HCT15 cells after 72 hrs by MTS assay; type: functional, cell-based; conditions: HCT-15, 72 h
In short: (§3)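 Cell lines grown in RPMI with 10% fetal calf serum plus penicillin, streptomycin and fungizone under 5% CO2. Compounds in DMSO (1% final; controls got DMSO alone) were added 24 h after plating. After 72 h exposure, MTS was added for 3 h at 37 °C and A490 read. Inhibition = (1 − OD treated/OD control)×100, in triplicate. IC50s came from separate duplicate dose-response experiments.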

[31] = test system: K562; assay: Antiproliferative activity against human K562 cells after 72 hrs by MTS assay; type: functional, cell-based; conditions: K562, 72 h; in short: as §3
[32] = Antiproliferative activity against human MDA231 cells after 72 hrs by MTS assay; type: functional, cell-based; conditions: MDA-MB-231, 72 h; in short: as §3
[33] = test system: SK-OV-3; assay: Antiproliferative activity against human SKOV3 cells after 72 hrs by MTS assay; type: functional, cell-based; conditions: SK-OV-3, 72 h; in short: as §3
[34] = test system: PC-3; assay: Antiproliferative activity against human PC3 cells after 72 hrs by MTS assay; type: functional, cell-based; conditions: PC-3, 72 h; in short: as §3
[35] = test system: SF-268; assay: Antiproliferative activity against human SF268 cells after 72 hrs by MTS assay; type: functional, cell-based; conditions: SF-268, 72 h; in short: as §3
[36] = test system: HL-60; assay: Antiproliferative activity against human HL60 cells after 72 hrs by MTS assay; type: functional, cell-based; conditions: HL-60, 72 h; in short: as §3
[37] = test system: OVCAR-8; assay: Antiproliferative activity against human OVCAR8 cells after 72 hrs by MTS assay; type: functional, cell-based; conditions: OVCAR-8, 72 h; in short: as §3
[38] = Antiproliferative activity against human HL60R cells after 72 hrs by MTS assay; type: functional, cell-based

tubulin polymerization inhibition call (active/not active) [15]	SMILES	inhibition of growth at 1 µM [1] [%]	inhibition of growth at 1 µM [2] [%]	inhibition of growth at 10 µM [3] [%]	inhibition of growth at 10 µM [4] [%]	inhibition of growth at 10 µM [5] [%]	inhibition of growth at 1 µM [6] [%]	inhibition of growth at 1 µM [7] [%]	inhibition of growth at 1 µM [8] [%]	inhibition of growth at 10 µM [9] [%]	inhibition of growth at 1 µM [10] [%]	inhibition of growth at 10 µM [11] [%]	inhibition of growth at 10 µM [12] [%]	inhibition of growth at 10 µM [13] [%]	inhibition of growth at 1 µM [14] [%]	inhibition of growth at 1 µM [16] [%]	inhibition of growth at 10 µM [17] [%]	inhibition of growth at 10 µM [18] [%]	inhibition of growth at 1 µM [19] [%]	inhibition of growth at 10 µM [20] [%]	further results
inactive	COc1cc(C(=C(COC(C)=O)COC(C)=O)c2cc(OC)c(OC)c(OC)c2)cc(OC)c1OC	8	0	36	48	10	7	19	26	23	0	24	44	17	11	0	4	69	0	53	inhibition of growth at 1 µM [21]: 0%; inhibition of growth at 10 µM [22]: 22%; inhibition of growth at 1 µM [23]: 0%; inhibition of growth at 1 µM [24]: 5%; inhibition of growth at 10 µM [25]: 39%; inhibition of growth at 10 µM [26]: 29%; inhibition of growth at 1 µM [27]: 15%; inhibition of growth at 1 µM [28]: 12%; inhibition of growth at 10 µM [29]: 44%
inactive	COc1cc(C(=C(CO)CO)c2cc(OC)c(OC)c(OC)c2)cc(OC)c1OC	13	0	0	22	0	18	8	13	14	0	0	26	0	17	0	0	42	0	35	inhibition of growth at 1 µM [21]: 0%; inhibition of growth at 10 µM [22]: 13%; inhibition of growth at 1 µM [23]: 6%; inhibition of growth at 1 µM [24]: 8%; inhibition of growth at 10 µM [25]: 40%; inhibition of growth at 10 µM [26]: 25%; inhibition of growth at 1 µM [27]: 17%; inhibition of growth at 1 µM [28]: 4%; inhibition of growth at 10 µM [29]: 31%
inactive	COc1ccc(C(=C(COC(C)=O)COC(C)=O)c2cc(OC)c(OC)c(OC)c2)cc1O	71	0	90	77	51	14	18	16	84	0	94	78	59	1	0	63	75	1	71	IC50 [30]: 680 nM; IC50 [31]: 180 nM; IC50 [32]: 1030 nM; IC50 [33]: 70 nM; IC50 [34]: 270 nM; IC50 [35]: 970 nM; inhibition of growth at 1 µM [21]: 0%; IC50 [36]: 680 nM; inhibition of growth at 10 µM [22]: 67%; inhibition of growth at 1 µM [23]: 0%; inhibition of growth at 1 µM [24]: 5%; inhibition of growth at 10 µM [25]: 74%; inhibition of growth at 10 µM [26]: 78%; IC50 [37]: 1900 nM; inhibition of growth at 1 µM [27]: 15%; inhibition of growth at 1 µM [28]: 25%; IC50 [38]: 2720 nM; inhibition of growth at 10 µM [29]: 34%
